PKD1 inh: inhibitors of human PKD1 kinase; PKD1 kinase fluorescence polarization assay; inhibition, % (test concentration not listed); 200,000 tested, 0.056% active; AID 797; in the data active = inhibition above about 50%
Mdm2 ligase inh: blocks human Mdm2 ubiquitin ligase activity | Q00987 | cell-based MDM2 ubiquitination luciferase reporter, 2 h; 0 = plate control, 100 = twice control, blank-subtracted | signal enhancement, % at 5 µM | 210,000 tested, 0.11% active | AID 1230;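 active = signal enhancement of 30% or more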;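 also: luminescence tracks abundance of the self-degrading MDM2-luciferase fusion protein; higher signal means inhibition of MDM2 E3 ligase activity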
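Timing – 2 h compound exposure at 37 °C · Assay system – mammalian cells stably expressing self-ubiquitinating, self-degrading MDM2 E3–luciferase fusion · Amount – 2000 cells seeded into each well · Measure – % luminescence enhancement versus blank-corrected plate control mean · Measured by – SteadyLite luminescence, 15 min reagent step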
p97 inhibitor: human p97 ATPase inhibition | recombinant p97 ATPase, Kinase-Glo ATP luminescence, 3 h | inhibition, % at 8 µM | 220,000 tested, 0.42% active | AID 1481; in the data active = inhibition above about 15%;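 also: 0% = DMSO vehicle and 100% = wells lacking enzyme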
Target sequence (P55072 whole entry, looked up): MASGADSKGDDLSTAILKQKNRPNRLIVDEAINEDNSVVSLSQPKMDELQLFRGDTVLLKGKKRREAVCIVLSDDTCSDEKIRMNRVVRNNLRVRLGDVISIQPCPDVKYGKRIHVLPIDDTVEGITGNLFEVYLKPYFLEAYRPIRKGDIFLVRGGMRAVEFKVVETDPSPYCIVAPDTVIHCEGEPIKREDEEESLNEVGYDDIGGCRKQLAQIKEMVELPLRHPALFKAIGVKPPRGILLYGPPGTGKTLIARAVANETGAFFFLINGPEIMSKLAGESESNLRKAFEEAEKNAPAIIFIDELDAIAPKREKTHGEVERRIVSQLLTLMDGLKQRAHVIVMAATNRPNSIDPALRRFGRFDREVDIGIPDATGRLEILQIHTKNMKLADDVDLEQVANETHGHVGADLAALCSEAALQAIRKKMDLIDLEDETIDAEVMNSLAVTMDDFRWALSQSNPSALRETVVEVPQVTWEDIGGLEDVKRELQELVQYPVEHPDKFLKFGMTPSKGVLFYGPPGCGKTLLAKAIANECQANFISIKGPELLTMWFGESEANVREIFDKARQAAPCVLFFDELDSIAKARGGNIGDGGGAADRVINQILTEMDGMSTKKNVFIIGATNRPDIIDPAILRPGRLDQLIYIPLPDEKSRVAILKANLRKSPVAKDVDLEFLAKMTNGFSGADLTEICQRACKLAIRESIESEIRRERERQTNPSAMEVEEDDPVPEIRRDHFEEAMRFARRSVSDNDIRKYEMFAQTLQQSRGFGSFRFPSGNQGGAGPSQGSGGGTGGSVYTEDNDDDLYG
KCC2 mod: modulates chloride dependent transport by human KCC2. KCC2 cells, thallium flux FluoZin-2 fluorescence. B-score of Tl+ flux slope (higher = more flux/activation; lower = inhibition) at 10 µM. 190,000 tested, 2.2% active;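 active = thallium flux slope and its plate-corrected score both differing from the plate sample mean at a set confidence after two filtering rounds, in either direction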;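 also: slope of fluorescence scaled to starting intensity during 10 to 20 s after thallium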
ROMK mod: modulates human ROMK potassium channel activity; Tet-inducible ROMK, thallium flux fluorescence; actives lie on both sides; AID 1918; 130,000 tested, 2% active; P48048; B-score at 10 µM;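 active = signal ratio slope over the read window, or its plate-corrected B-score, at least 3 SD from the plate mean, either direction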;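 also: B-score of the F/F0 ratio slope over 7 to 12 s after thallium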
DTT redox prof: compounds producing H2O2 with reducing agent – biochemical, NIH compound library profiling, artefact control for MLSCN library redox annotation, primary screen; 200,000 tested, 0.03% active; DTT-dependent redox cycling H2O2, phenol red/HRP absorbance; 100% = 100 µM peroxide control, 0% = buffer; activation, % at 10 µM;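 active = activation of at least 50% relative to the plate's high and low controls in the primary single-dose screen; inactive = activation below 50%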;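 also: compound incubated with DTT at 0.8 mM final as the reducing agent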
ROMK retest: human ROMK channel modulation, retest confirmation; shares compounds with ROMK mod; AID 1917; 3,000 tested, 54% active; ROMK thallium flux, fluorescence ratio; hits give low values; normalized thallium flux (F/F0 slope) at 10 µM;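 active = Flux at 10 µM at least 3 SD below or above vehicle control mean in one or both replicates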
* hit, by the source's call; . = no result shown. Rows were chosen to be rich in hits. Some 3.4% of all compounds tested hit in one or more screens of this group.

SMILES	PKD1 inh	Mdm2 ligase inh	p97 inhibitor	KCC2 mod	ROMK mod	DTT redox prof	ROMK retest
CC1Cc2ccccc2N1C(=O)c1ccc2snnc2c1 (stereo not given)	-22	-27	6	.	-0.88	0	.
C=CCOC(=O)C1C(=O)CC(C)(O)C(C(=O)OCC=C)C1c1ccc(OC)cc1 (stereo not given)	-14	-2	2	.	1.2*	0	0.075
Cc1nnc(SCC(=O)Nc2ncc(Cc3ccc(F)cc3)s2)n1N	-3	-12	-1	-1.1	.	5	.
N#C/C(=C\c1ccc(-c2ccc([N+](=O)[O-])cc2)o1)C(=O)Nc1nc(-c2cccs2)cs1	.	.	-2	1.9	.	.	.
Cc1cc(C)nc(/N=C(\N)Nc2ccccc2-c2ccccc2)n1	0	-15	8	-0.084	-4.8*	-1	0.053*
O=C(CSc1n[nH]c(=O)[nH]c1=O)c1ccccc1[N+](=O)[O-]	.	-13	6	-0.35	-2.2	.	.
CN(C)c1ccc(/C=C(\C#N)C(=O)c2ccccc2)cc1	.	2	-2	-0.69	.	.	0.066*
CCOc1cc(CO)cc(Br)c1OCC(N)=O	0	-12	-1	0.64	0.41	1	.
CC(=O)c1cccc(NC(=S)NNC(=O)c2ccco2)c1	-8	0	3	-0.96	-0.062	0	.
CC(C)(C)c1ccc(C(=O)Nc2cccc([N+](=O)[O-])c2)cc1	-11	5	-1	0.053	0.46	0	.
Cc1cc(F)ccc1N1CCC(N2CCN(CCC(C)C)C(CCO)C2)CC1 (stereo not given)	-6	-87	-7	-0.094	-2.8*	-1	0.058*
Cc1cc(F)ccc1S(=O)(=O)Nc1ncnc2sc3c(c12)CCC3	1	-19	-1	-1.5	0.72	-1	.
CC(C)COc1ccc(C(=O)OC2CC(C)(C)OCC2CN(C)C)cc1 (stereo not given)	-3	-1	0	.	-3.7*	0	0.055*
N#C/C(=C\c1cccc([N+](=O)[O-])c1)c1nnc2n1CCCCC2	1	7	2	0.71	-4.4*	0	0.046*
CCC(C)(C(=O)NC1CCCCC1)N(CC1CCCO1)C(=O)Cc1cccs1 (stereo not given)	5	0	-1	0.91	-7.8*	0	0.075
Cc1cc(C)cc(C(=O)NC(CC(N)=O)c2ccc(NC3CCCCCC3)c([N+](=O)[O-])c2)c1 (stereo not given)	.	11	.	-1.2	.	.	.
COc1cccc(/C=N/NC(=O)CC2C(=O)NN=C2C)c1OC (stereo not given)	4	-9	-2	1.5	.	-8	.
O=C(c1cc(N2C(=O)C3C4CCC(C4)C3C2=O)ccc1Cl)N1CCN(c2ccc(F)cc2)CC1 (stereo not given)	-1	2	-3	-1.8	-5*	0	0.061*
N#C/C(=C\c1ccc(O)c(Br)c1)C(=O)NCc1ccccc1	14	-7	4	-0.89	3.6*	0	0.066*
CC1(C)Cc2c(sc3c2c(N)nc(=S)n3Cc2ccccc2)CO1	-6	-2	0	0.3	-0.6	1	.
O=C(N/N=C/c1cn(-c2cccs2)nc1-c1ccccc1)c1ccc(O)cc1	3	-9	4	0.27	-3.5*	0	0.059*
COc1ccc(Oc2ccc(S(=O)(=O)N3CCCCC3)cc2S(=O)(=O)N2CCCCC2)cc1	.	2	5	-0.4	-5.7*	.	0.047*
CCN(CC)CCCNC(=O)CN1C(=O)CSc2ccc(S(=O)(=O)N3CCOCC3)cc21	-8	-5	0	0.73	-0.49	0	.
Nc1[nH]n(-c2ccccc2)c(=O)c1N=Nc1ccc2c(c1)OCCO2	3	-46	1	0.39	0.054	-1	.
O=C(Cn1ncc2c3ccccc3n(Cc3ccc(F)cc3)c2c1=O)N1CCN(c2ncccn2)CC1	-7	-18	-1	-1.8	-2.9*	1	0.067*
CCN(CC)S(=O)(=O)c1ccc(Cl)c(NC(=O)COC(=O)c2cccn2C)c1	8	-8	-5	-0.98	2.7*	0	0.073
Cc1ccc(SCCCn2cncn2)cc1	2	-9	4	.	-0.032	3	.
